Experimental data: publication PMC11109934 (RSC Medicinal Chemistry, 2024)

How the values were obtained:
GL261-Luc cells = experiment: xCELLigence real time monitoring of cell proliferation, GL261-Luc; assay type: cell-based, mouse; settings: for reduction of cell index: 72 hours
BxPC3 cells = experiment: xCELLigence real time monitoring of cell proliferation, BxPC3; assay type: cell-based, human
[1] = system: primary cultured mouse astrocytes; experiment: xCELLigence real time monitoring of cell proliferation, primary mouse astrocytes; assay type: cell-based; settings: for reduction of cell index: primary cultured mouse astrocytes, after 72 hours
[2] = system: caspase 3/7 activation in BxPC3 cells; experiment: Caspase 3/7 assay, BxPC3; assay type: cell-based, human; settings: 72 hours; for increase in caspase 3/7 activation (apoptosis): 256 μM
Procedure, shortened: (§1)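 BxPC3 (5 × 10^3/well) or GL261-Luc (3 × 10^3/well) cells in DMEM, 10% FBS, 1% pen-strep-glutamine. After 24 h, exposed to test compound for 72 h in medium with 0.1% DMSO final. CellEvent caspase-3/7 green reagent added for 1 h at 37 °C. Whole-well fluorescence imaged (Ex 488/Em 520). Cells then fixed (3.7% PFA), permeabilised (0.3% Triton X-100), BSA-blocked and stained with CellTag 700 (Ex 685/Em 720). Caspase signal normalised to cell number, then expressed as fold over control. At least 3 independent experiments, at least 4 replicates each.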

[3] = system: BxPC3 human pancreatic cancer cells; experiment: CyQUANT viability assay, BxPC3; assay type: cell-based; settings: 72 hours, compared to the control
Procedure, shortened: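 BxPC3 cells (DMEM, 10% FBS, 1% pen-strep-glutamine; passages 10–20) were seeded at 5 × 10^3/well. After 24 h they were exposed to test compound for 72 h, with 0.1% DMSO final. Medium was removed, then CyQUANT Direct nucleic acid stain plus background suppressor in HBSS was added for 1 h at 37 °C. Whole-well fluorescence was laser-scanned (Ex 488/Em 520, 100 μm pixels) and normalised to control (100% viability). At least 3 independent experiments, at least 4 replicates each.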

[4] = system: caspase 3/7 activation in GL261-Luc cells; experiment: Caspase 3/7 assay, GL261-Luc; assay type: cell-based, mouse; settings: 72 hours; for increase in caspase 3/7 activation (apoptosis): 256 μM
Procedure, shortened: as §1

[5] = BxPC3 cells, 128 μM, after 72 hours, compared to the control
[6] = 128 μM, normalised to cell number (CellTag 700)

Structure (SMILES)	increase in caspase 3/7 activation (apoptosis) [2]	reduction of cell index (GL261-Luc cells; 256 μM)	reduction of viability (CyQUANT) ([3]; 256 μM)	reduction of cell index (BxPC3 cells; BxPC3 cells, 256 μM, 72 hours)	increase in caspase 3/7 activation (apoptosis) [4]	reduction of cell index ([1]; 256 μM)	reduction of cell index (GL261-Luc cells; 128 μM)	reduction of viability (CyQUANT) ([3]; 128 μM)	reduction of cell index (BxPC3 cells; [5])	reduction of cell index ([1]; 128 μM)	other results
Oc1cccc2ccccc12 [1-naphthol, 1-Naphthol]											time until cytotoxicity began (GL261-Luc cells; 128 μM): 28 h
Oc1ccc2ccccc2c1 [2-naphthol]											activity in real-time xCELLigence experiments (BxPC3 cells; 16 μM): notable activity; time until cell index declined (BxPC3 cells; BxPC3 cells, 128 μM): 8 h; ED50 (cell index) (BxPC3 cells; BxPC3 cells, 72-hour exposure time, xCELLigence): 21 µM; fold greater cytotoxicity than 1-naphthol (BxPC3 cells; BxPC3 cells, real time xCELLigence monitoring): 4 fold; time until cell index declined ([1]; primary cultured astrocytes, 128 μM): ≤ 4 h
C[C@H](N)C(=O)OCc1ccccc1 [L-alanine benzyl ester]	no significant increase	no significant effect	no significant effect	no significant effect	no significant increase	11–17%					
CC(C)OC(=O)[C@H](C)N [L-alanine isopropyl ester]	no significant increase	no significant effect	no significant effect	no significant effect	no significant increase	11–17%					
Oc1ccccc1 [phenol]							no significant effect	no significant effect	no significant effect	11–17%	
OCc1ccccc1O [salicyl alcohol]							no significant effect	no significant effect	no significant effect	11–17%	increase in caspase 3/7 activation [2, 6]: no effect; increase in caspase 3/7 activation [4, 6]: no effect
